Assay [1] concerns Candida albicans. As to the kind of experiment: Antimicrobial activity against Candida albicans ATCC 24433 after 24 hrs by agar well diffusion method. It is filed as functional. The method in brief: (§1)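 Agar well diffusion: stationary-phase culture suspended in saline at approx. 10^5 cfu/mL, 200 µL spread on Mueller-Hinton agar (bacteria) or Sabouraud agar (yeast, fungi). Test samples at 50 µg/50 µL added to wells. Incubated 24 h (bacteria, yeast) or 48 h (fungi). Read-out is inhibition zone diameter.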
Background: In agar diffusion tests the substance spreads into inoculated agar from a disc or well.

In assay [2] the test system is Candida albicans. The assay is described as follows: Antimicrobial activity against Candida albicans ATCC 24433 after 24 hrs using sabouraud liquid medium. The class given is functional. The method in brief: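 Broth MIC in duplicate in Sabouraud liquid medium. Samples made up at 1 mg/mL in DMSO, then serially diluted over 100-0.1 µg/mL. Inoculum is stationary-phase culture at 10^5 cfu/mL. Incubated 37 °C for 24 h. MIC taken as the lowest concentration preventing any visible growth.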

In assay [3] the test system is Staphylococcus aureus. The assay is described as follows: Antimicrobial activity against Staphylococcus aureus ATCC 25923 after 24 hrs by agar well diffusion method. The class given is functional, organism-based. The method in brief: as §1
The subject of assay [4] is Aspergillus niger. As to the kind of experiment: Antimicrobial activity against Aspergillus niger after 48 hrs by agar well diffusion method. The class given is functional, organism-based. The method in brief:
as §1

Assay [5] has as its system Escherichia coli. The assay is described as follows: Antimicrobial activity against Escherichia coli ATCC 25922 after 24 hrs by agar well diffusion method. The class given is functional. The method in brief: as §1
Assay [6] has as its system Bacillus subtilis. The assay is described as follows: Antimicrobial activity against Bacillus subtilis IP 5832 after 24 hrs by agar well diffusion method. It is filed as functional. The method in brief:
as §1

For orientation: MIC means the smallest concentration in the dilution series that meets the test's criterion for growth inhibition. Higher therefore signals a less susceptible organism.

Converted amounts (≈) assume the structure as drawn. The source made the active and inactive calls.

Consider `O=c1cc(-c2ccc(O)cc2)oc2cc(O)cc(O)c12` [APIGENIN], for which the figures for the “inhibition zone (IZ)” value in assay [1], in assay [5] and in assay [6] were 10 mm, 6 mm and 6 mm, respectively. The compound further displayed an MIC in assay [2] (ATCC 24433, 24 h) of 3 µg/mL (≈ 11.1 µM). Besides, the result in assay [3] and in assay [4] was inactive.
For the compound `O=c1cc(-c2ccc(O)cc2)oc2cc(O[C@@H]3O[C@H](CO)[C@@H](O)[C@H](O)[C@H]3O)cc(O)c12` [APIGETRIN], the result in assay [3] and in assay [4] was inactive. Also, in assay [6], the “inhibition zone (IZ)” value is recorded as 6 mm.
Take `COc1ccc(-c2oc3cc(O)c(OC)c(O)c3c(=O)c2OC)cc1O` [CENTAUREIDIN]: the values for the inhibition zone (IZ) in assay [1] and in assay [6] were 11 mm and 6 mm, respectively. In assay [2] (ATCC 24433, 24 h), this compound gave an MIC of 3 µg/mL (≈ 8.33 µM). For the same compound, the result in assay [3] and in assay [4] was inactive.
Consider `COc1ccc(-c2oc3cc(O)c(OC)c(O)c3c(=O)c2OC)cc1` [SANTIN], for which the “inhibition zone (IZ)” value in assay [1] came out at 8 mm; in assay [5], 6 mm; in assay [6] it was 6 mm. The compound also returned a minimum inhibitory concentration (MIC) in assay [2] (ATCC 24433, 24 h) of 3 µg/mL (≈ 8.71 µM). Also, the outcome in assay [3] and in assay [4] was inactive.
Consider NYSTATIN, for which the MIC in assay [2] came to 3.12 µg/mL.

The values above are taken from ChEMBL document CHEMBL1158681, “Flavones and sesquiterpene lactones from Achillea atrata subsp. multifida: antimicrobial activity” (1999).
